Key:
EC46 cells = test: Cell viability assay; type: cell-based, human; details: EC46 primary pancreatic cancer cells, MTT, 48 h
PANC-1 cells = test: Cell viability assay; type: cell-based, human; details: PANC-1 cells, MTT, 48 h
[1] = tested on: EC68, EC46 and PANC-1 cells; test: Cell growth MTT assay; type: cell-based, human; details: in vitro studies, Fig. 1, MTT 48 h
Summary of the method: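 PANC-1 and primary patient-derived pancreatic cancer lines EC46 and EC68 were grown in DMEM/F-12K (1:1) with 10% FBS at 37 °C and 5% CO2. Cells were seeded at 5000/well and attached overnight. They were then exposed for 48 h to the test compound at various concentrations or to EtOH solvent control. Viability was read by MTT, and curves were fitted by nonlinear regression.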

[2] = tested on: RTKs (EGFR, Met, IGF-1Rβ) in PANC-1 and EC46 cells; test: Immunoblot analysis of receptor tyrosine kinases; type: cell-based, human; details: 24 h
Summary of the method: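 PANC-1 and EC46 cells were seeded at 200,000/well and attached overnight. Medium was renewed with the test compound or EtOH control added. Whole-cell lysates were taken at 24 h in phosphatase-safe buffer and protein was quantified by BCA. Equal protein was resolved on 4–12% SDS-PAGE and transferred to PVDF. Blots were probed for EGFR, Met, IGF-1Rβ and β-actin, with chemiluminescent detection.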

[3] = tested on: VEGF-A secretion in PANC-1 and EC46 cells; test: VEGF-A AlphaLISA; type: cell-based, human; details: 12 h
[4] = tested on: orthotopic pancreatic PDX tumor; test: Ki-67 staining of PDX tumors; type: in vivo, NSG mice; details: PDX tumors at euthanasia, 0.25 mg/kg i.p. every other day, vs vehicle
Summary of the method: (§1)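 Orthotopic PDX mice received test compound 0.25 mg/kg i.p. or DMSO every other day. At endpoint, tumours were formalin-fixed and paraffin-embedded, and 5 micron sections were cut. Sections were stained for Ki-67 (proliferation) or by TUNEL (apoptosis). Ki-67 was scored as the average number of positive cells per high-power field by image analysis.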

[5] = tested on: orthotopic pancreatic PDX tumor; test: TUNEL staining of PDX tumors; type: in vivo, NSG mice; details: PDX tumors at euthanasia, 0.25 mg/kg i.p. every other day, vs vehicle
Summary of the method: as §1

## CC[C@H](C)[C@@H]1C(=O)N2CCC[C@@H]2C(=O)O[C@H](C(C)(C)C)C[C@@H](C)C[C@@H](O)C(C)(C)C2=N[C@H](CCC(=O)N[C@@H](Cc3ccc(OC)cc3)C(=O)N(C)[C@@H](C)C(=O)N1C)CS2 [Apra S10, apratoxin S10]
EC46 cells
  GI50: 0.32 nM
PANC-1 cells
  GI50: 2.75 nM
[1]
  concentration required to achieve the maximal response: around 50 nM
  concentration required to achieve the maximal response (minimum effective concentration): ~40 ng/mL
[2]
  effect on RTKs: potently downregulated various RTKs
[3]
  effect on VEGF-A secretion: inhibited the secretion of VEGF-A at low nanomolar to subnanomolar concentrations
[4]
  decrease in the number of cells undergoing proliferation (Ki-67): > 50%
[5]
  number of cells undergoing apoptosis (TUNEL): no difference

— paper PMC6360136 (Investigational new drugs, 2018)
